In the library only some 3.5% were active in any assay of this set; here they are far more common.
STAT1 activator – STAT1 signaling activation | 200,000 tested, 2.6% active | AID 932 | activation (% of control), % at 5.5 µM | NIH 3T3 STAT1-luciferase reporter, IFN-gamma, luminescence; 100% = IFN-gamma alone, no compound;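 active means activation above the screen-wide mean activation plus 3 SD, cut at about 130% in these data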;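 further: raw ratio to IFN-gamma control signal so 100% means no change and 0% no light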
APP 5'UTR act – activates APP 5'UTR luciferase reporter; SH-SY5Y APP 5'UTR luciferase reporter, luminescence; zero percent = DMSO vehicle wells; activation, % at 2 µM; 190,000 tested, 1% active;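 active means activation above a set limit, based on mean plus 3 SD of controls, cut at about 140% in these data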
FLuc act counter – affects firefly luciferase, flagging false hits in luciferase stimulation screens. ATPlite luciferase biochemical, luminescence, 10 min; 0 = ATP-free wells, 1 = DMSO control. 200,000 tested, under 10 active. P08659. activation factor at 10 µM;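 active means luciferase activation factor, scaled between plate controls, of at least 2 with compound at 10 µM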
Target sequence (P08659 whole entry, looked up): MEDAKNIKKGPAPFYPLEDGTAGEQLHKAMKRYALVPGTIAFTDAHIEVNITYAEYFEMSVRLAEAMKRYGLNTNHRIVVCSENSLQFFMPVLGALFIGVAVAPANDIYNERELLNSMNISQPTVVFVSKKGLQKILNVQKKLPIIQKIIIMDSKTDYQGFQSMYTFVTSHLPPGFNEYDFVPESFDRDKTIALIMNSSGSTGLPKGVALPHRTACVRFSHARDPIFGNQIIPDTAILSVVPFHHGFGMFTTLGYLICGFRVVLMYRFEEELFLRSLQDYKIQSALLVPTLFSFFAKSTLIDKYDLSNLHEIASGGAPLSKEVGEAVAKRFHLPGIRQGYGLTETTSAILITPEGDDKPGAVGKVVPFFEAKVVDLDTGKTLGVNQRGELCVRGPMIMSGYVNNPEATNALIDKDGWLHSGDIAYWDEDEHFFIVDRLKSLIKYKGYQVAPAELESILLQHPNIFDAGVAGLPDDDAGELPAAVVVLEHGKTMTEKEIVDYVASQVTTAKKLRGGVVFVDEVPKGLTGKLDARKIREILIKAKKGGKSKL
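System: Luciferase/luciferin detection reagent, cell-free biochemical luciferase assay | Medium: PBS buffer for ATP | Dosing: Test compounds dosed from 2 mM stocks in 100% DMSO | Timing: 10 min at ambient temperature | Signal: Luminescence measurement of luciferase light output | Evaluation: Luciferase activation, seen as luminescence increase over controls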
NF-kB expr up – NF-kB expression increase, human neuronal cells. 190,000 tested, 1.6% active. fold change at 12.5 µM. NF-kB reporter expression; active compounds read high; in the data active means fold change above about 3.3
FLuc inhib CS – counter-screen for luciferase assay inhibitors: firefly luciferase inhibition | inhibition, % at 10 µM | P08659 | 200,000 tested, 1.5% active | ATPLite firefly luciferase biochemical luminescence, 10 min;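 active means inhibition above about 50% when tested at 10 µM, limit read from the data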
Pf gamet viab – inhibitors of late stage P. falciparum gametocyte viability. P. falciparum stage V gametocytes, ATP luminescence, 24 h. inhibition, % at 10.9 µM. 150,000 tested, 0.065% active. AID 743093;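 active means inhibition above the mean plus 3 SD of compounds within the control limits, set per campaign, cut at about 38% in these data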;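 further: 0% = DMSO wells and 100% = medium only without gametocytes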
An asterisk follows results filed as active; · = no result given.

SMILES	STAT1 activator	APP 5'UTR act	FLuc act counter	NF-kB expr up	FLuc inhib CS	Pf gamet viab
CCOC(=O)c1c(C)nc(C)c(C(=O)OCC)c1-c1ccc(O)c(OC)c1	100	19	1.1	3.8*	-10	-4
c1ccc(-n2ncc3c(NCCCN4CCOCC4)ncnc32)cc1	122	51	0.8	2	17	1
COc1cc(C2CC(=O)Nc3cc(C)c(C)cc32)cc(OC)c1OC (centres undefined)	101	3	1	1.1	-2	12
Cc1cc(NN)nc2ccc(Cl)cc12	105	-7	1	1.4	-3	-5
Cc1cc(C)cc(C(=O)NC(=S)Nc2ccc3c(c2)OCCO3)c1	110	98	0.8	2.5	21	4
CCOc1ccc(-c2cc(C(=O)N3CCN(C)CC3)c3ccccc3n2)cc1	117	37	0.2	2	83*	33
CC(=O)c1ccc(NC(=O)Nc2cccc(Cl)c2)cc1	120	121	1	3.6*	2	-9
CCc1cccc(N=c2c([N+](=O)[O-])nn(-c3ccc(Cl)cc3)n2O)c1	100	10	1	4.9*	-3	·
C=CCSc1n[nH]c(-c2ccccc2)n1	110	1	0.9	1.7	6	5
Cc1cc(N)n2ncc(-c3ccc(Cl)cc3)c2n1	140*	96	1	2.1	-5	-37
CCCNC(=O)C12CCC(C)(c3nc4cc(C)c(C)cc4nc31)C2(C)C (centres undefined)	94	-14	1	1.1	-3	9
Cc1ccc(NC(=O)C(=O)Nc2ccc(C)cn2)nc1	117	23	1	2.6	4	-2
Nc1n[nH]c(=S)n1/N=C1/C(=O)Nc2ccccc21	103	21	0.3	1.2	70*	·
C/C(NC(=O)c1cccs1)=C1\C(=O)C[C@@H]2[C@H]1C2(C)C	130*	37	0.9	2	8	·
COc1ccc(-c2[nH]ncc2N=Nc2ccccc2)cc1	130*	-18	1	1.6	-1	-14
Cc1ccc(N2CC(O)Cn3c2nc2c3c(=O)[nH]c(=O)n2C)cc1 (centres undefined)	·	·	·	·	·	7
COc1cc(/C=N/N2C(=O)C3C4C=CC(CC4)C3C2=O)ccc1O (centres undefined)	127	2	0.9	1.1	14	-40
NC(=O)c1cc(Cc2ccccc2)sc1NC(=O)c1ccco1	142*	84	1	3.4*	0	·
Oc1ccc(/C=C/c2ccc3ccccc3n2)cc1	33	55	0.1	2.6	86*	21
O=C(N/N=C/c1sc(=O)n(-c2ccccc2)c1Cl)c1ccccc1	147*	89	0.3	1	67*	-7
O=C(Nc1cccc(F)c1)c1ccc2c(c1)OCO2	118	62	0.7	3.5*	30	-22
COc1cccc(/C=N/NC(=O)c2[nH]c(C)c(C(=O)N/N=C/c3cccc(OC)c3O)c2C)c1O	102	-11	0.8	1	21	-5
O=C(COC(=O)CNC(=O)c1ccccc1Cl)Nc1ccccc1Cl	·	·	·	·	·	2
O=C(N/N=C/c1cccc(F)c1)NC1CCCCC1	120	13	1	1.4	3	-21
Cc1cccc(NC(=O)c2ccc(COc3ccc(Cl)cc3Cl)o2)n1	101	1	1	1.1	2	·
SMILES	STAT1 activator	APP 5'UTR act	FLuc act counter	NF-kB expr up	FLuc inhib CS	Pf gamet viab
O=C1NN(c2ccccc2)C(=O)/C1=C/c1coc2ccccc2c1=O	146*	47	1	0.76	-4	·
Cc1ccc(NC(=O)c2ccc(F)cc2)nc1	132*	77	0.7	3.1	32	-5
O=C(/C=C\Nc1cccc(F)c1)c1cccs1	149*	189*	0.2	7.7*	79*	-3
c1ccc(Sc2ncnc3c2oc2ccccc23)cc1	144*	60	0.9	2.5	6	·
Cc1ccc(-n2ncc3c(N4CCN(c5ccccc5)CC4)ncnc32)c(C)c1	94	38	1	0.35	-4	11
COc1cccc2cc(/C(=N/O)c3ccc(Br)cc3)oc12	102	-7	1.1	1.3	-5	-5
Cc1nc2cc(Nc3ccncc3)ccc2s1	96	-2	1	1.2	-3	-2
Cc1ccc(-c2nnc(-c3ccc4c(c3)OCO4)o2)cc1	130*	130	0.5	1.1	52*	-4
COc1nc(C)ccc1-c1noc(-c2ccncc2)n1	131*	-8	0.9	1.8	11	·
COc1ccc(Cl)cc1-c1nc(-c2ccc(NC(=O)c3cccs3)cc2)no1	129*	39	0.9	1.6	12	·
C=CCn1nc([N+](=O)[O-])nc1Sc1cccc2cccnc12	108	-44	1	3.5*	-1	·
Cc1cnc(NC(=O)c2ccc(OCC3CCCO3)cc2)s1 (centres undefined)	52	128	0	3.9*	95*	-1
COc1cccc(C=Nc2cccc3c(=O)[nH][nH]c(=O)c23)c1O	107	12	0.2	1.5	80*	9
COc1cc(NC(=O)c2c(F)c(F)c(F)c(F)c2F)c(OC)cc1Cl	110	-9	1.1	1.4	-7	·
O=C(Cc1ccccc1)NCc1ccccn1	109	12	1.1	1.1	-6	18
Cc1nc(NC(=O)c2ccc(Br)o2)sc1C	130*	121	0.6	4.7*	40	-2
Nc1c(C(=O)NCc2ccco2)nnn1CC(=O)Nc1ccc2c(c1)OCO2	100	-16	1	4*	-2	5
Cc1cc(N)n(-c2nc3ccccc3s2)n1	122	113	0.2	4.5*	75*	-2
Cc1ccc(/C=N/NC(=O)c2ccoc2C)o1	132*	28	0.9	1.7	8	6
Cc1ccc(C(=O)Nc2nnc(C)s2)o1	107	-10	1	1.2	-4	·
CC(C)(C)n1ncc2c(=O)n(CC(=O)NCc3ccccc3Cl)cnc21	145*	193*	0.9	3.2	13	·
CC[C@]12C(=O)N(C)C[C@H]([C@@H]3C(=O)N(C)C(=O)[C@@H]31)N2C(=O)c1ccc(C)cc1	·	·	·	·	·	-1
CC(=O)c1sc(NC(=O)c2ccccc2F)nc1C	122	116	0.6	3.5*	44	·
O=C(Nc1ccc(Cl)cn1)C1COc2ccccc2O1 (centres undefined)	109	51	0.8	1.5	18	10
CCOC(=O)c1c(C)[nH]c(N=Nc2ccccc2Cl)c1C	·	·	·	·	·	-26
Cc1ccc(/C(N)=N/OC(=O)c2ccc(Cl)cc2Cl)cc1	140*	154*	0.3	1.6	75*	-41
O=C(Cc1cccs1)N/N=C/C=C\c1ccco1	117	21	0.9	1.5	14	·
Cc1cccc(NC(=S)NNC(=O)c2cccc([N+](=O)[O-])c2)c1	·	·	·	·	·	8
O=C(CN1CCN(c2ccc(F)cc2)CC1)NCc1ccc(Cl)cc1	·	·	·	·	·	-19

Screening results: PubChem BioAssay, several laboratories
